The list is not random: actives were taken first. Their share in the collection is about 2.1%.
XiGFP reactiv = X-chromosome reactivation activator; XiGFP mouse fibroblasts, % GFP-positive cells imaging, 3 d; cells co-treated with 5-aza-dC sensitizer; scaled so ellipticine positive control = 100%; actives 0.055% (n = 360,000); AID 743238; activation, % at 7.58 µM;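 active = mean normalized replicate activation at least 10% and every replicate at or above 10%; inconclusive = only one of the two criteria met; inactive = mean below 10% and not all replicates reach 10%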;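 also: 0% = median of on-plate neutral control wells and 100% = ellipticine 6 µM median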
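System: 68-5-11 XiGFP fibroblast line | Buffer or medium: DMEM containing 5-aza-dC | Compound: Single point | Times: Compounds 3 days, fix/stain 15 min at room temperature | Benchmarks: Positive control ellipticine, 6 µM final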
Statin myotox sup = suppressors of simvastatin-induced myotoxicity in C2C12 myotubes; ATP luminescence, 48 h; scaled: DMSO 0, geranylgeraniol control 100; rescue of ATP level, % at 7.49 µM; actives 0.78% (n = 330,000); AID 602340;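 active = mean ATP rescue above about 67%, or every replicate alone reaching that limit, limit read from the data, passing the limit was not always enough; inconclusive = no clear call, values can overlap the other calls; inactive = mean under the limit and some replicate under it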;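 also: myotubes were challenged with 10 µM simvastatin during compound exposure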
Cneo AK release = causes C. neoformans cell lysis | adenylate kinase release luminescence, 4 h; normalised: neutral wells 0, clomiphene wells 100 | AID 651654 | lysis activity, % at 15 µM | actives 0.2% (n = 360,000);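 active = mean lysis activity across replicates of at least 80%, whatever share of replicates individually reach that level; inactive = mean lysis activity below 80%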
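Test system: log-phase Cryptococcus neoformans yeast cells. Input: 5 × 10^6 yeast cells/mL. Medium: fresh YPD growth medium. Doses: single dose. Incubation: static 4 h at 37 °C with compound, 1 h detection. Measured by: luminescent adenylate kinase detection reagent. Read-out: signal increase indicating cell lysis. Benchmarks: Clomiphene.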
DENV2 CPE rescue = DENV2-induced cell death inhibition; CPE inhibition, % at 9.99 µM; DENV2-infected cells, cytopathic effect rescue, plate reader; actives 1.7% (n = 350,000); in the data active = CPE inhibition above about 20%, passing the limit was not always enough; inconclusive = no clear call, values can overlap the other calls; tested in BHK-21 cells;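 also: 0% = median of neutral control wells and 100% = median of positive control wells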
Active calls of the source: *; ? = inconclusive; . = no result shown; ! = a repeat was not active.

SMILES | XiGFP reactiv | Statin myotox sup | Cneo AK release | DENV2 CPE rescue
COc1ccc2c3c(n(C)c2c1)[C@H](CO)NCC31CN(S(=O)(=O)c2cccc(F)c2)C1 | 0 | . | . | ?
Cc1ccc(S(=O)(=O)Nc2ccc3c(c2)C(=O)N([C@H](C)CO)C[C@H](C)[C@@H](CN(C)Cc2ccccc2)O3)cc1 | 0 | 18 | 100*! | -9
CCCNC(=O)Nc1ccc2c(c1)OC[C@@H](C)N(S(C)(=O)=O)C[C@H](C)[C@@H](OC)CN(C)C2=O | 0 | . | . | 2
O=C(NC(=S)NCC1COc2ccccc2O1)c1ccccc1 (stereo not given) | . | -12 | 161* | .
Fc1cccc(Cl)c1Cn1nnc(-c2ccc(N3CCOCC3)cc2)n1 | . | 99* | 1 | .
CCOc1ccccc1OCCCCCc1c(C)n[nH]c1C | . | 6 | 4 | .
CN(C(=O)COC(=O)c1ccc(S(=O)(=O)N2CCOCC2)cc1)c1ccccc1 | 0 | -1 | -1 | 81*
O=S1(=O)CCOCCCN1Cc1ccccc1Br | 0 | 4 | -1 | 33*
O=C(CSc1n[nH]c(-c2ccco2)n1)Nc1ccc(Br)cc1 | 0 | 8 | 0 | 30*
Cc1ccc(NCC(=O)N/N=C/c2cccc(Br)c2)cc1 | 0 | 5 | -1 | 31*
C[C@H](CO)N1C[C@H](C)[C@@H](CN(C)S(C)(=O)=O)OCCCC[C@H](C)Oc2ccc(NC(=O)CCC(F)(F)F)cc2C1=O | 0 | -17 | . | .
Nc1cccc(O)c1 | . | -1 | -3 | 21*
CCCNC(=O)N1C[C@@H]2[C@H](c3ccccc31)[C@@H](CO)N2CC1CCCCC1 | 0 | 6 | 4 | -1
O=C1CC(N2CCN(C/C=C/c3ccccc3)CC2)C(=O)N1Cc1ccc(N2CCCC2=O)cc1 (stereo not given) | . | 100* | 2 | .
CN(C)CCNC(=O)c1ccc(Cl)s1 | . | 6 | . | -11
Fc1ccc(C2=Nn3c(nnc3-c3n[nH]c4c3CCC4)SC2)cc1 | . | 114* | -1 | .
Nc1[nH]c(C(=O)c2ccccc2)c(-c2ccc(Br)cc2)c1C(=O)NCCc1c[nH]c2ccccc12 | 0 | . | . | 18
CNC[C@H]1Oc2ccc(NS(=O)(=O)c3ccc(F)cc3)cc2C(=O)N([C@H](C)CO)C[C@H]1C | -1 | -12 | . | .
CCCC(=O)N1CC2(C1)CN(Cc1ccncc1)[C@@H](CO)c1[nH]c3cc(OC)ccc3c12 | 0 | . | . | .
CC(C)NC(=O)Nc1ccc2c(c1)C(=O)N([C@H](C)CO)C[C@@H](C)[C@@H](CN(C)Cc1ccc(C(=O)O)cc1)OCCCC[C@H](C)O2 | 0 | . | -1 | 39*
C[C@H](CO)N1C[C@H](C)[C@@H](CN(C)C(=O)NC2CCCCC2)Oc2c(NC(=O)Nc3ccc(C(F)(F)F)cc3)cccc2C1=O | 0 | -4 | -4 | 29*!
O=C(Nc1ccc2nc3n(c(=O)c2c1)CCCC3)c1ccccc1F | 0 | -7 | -1 | 39*
C[C@H]1CN([C@@H](C)CO)C(=O)Cc2cc(NC(=O)Nc3ccc(F)cc3)ccc2O[C@H]1CN(C)S(=O)(=O)c1ccc(Cl)cc1 | 0 | -202 | 4 | 43*
C[C@@H]1CN([C@H](C)CO)C(=O)c2cc(NS(=O)(=O)c3ccc(Cl)cc3)ccc2O[C@H]1CN(C)Cc1ccccc1 | -1 | 43 | 2 | -2
CC(C)NC(=O)Nc1ccc2c(c1)C(=O)N([C@@H](C)CO)C[C@@H](C)[C@H](CN(C)Cc1ccc(C(=O)O)cc1)OCCCC[C@@H](C)O2 | 0 | . | 1 | 22*
SMILES | XiGFP reactiv | Statin myotox sup | Cneo AK release | DENV2 CPE rescue
Nc1ccn([C@@H]2O[C@H](C(=O)N3CCN(C(=O)C(F)(F)F)CC3)[C@@H](O)[C@H]2O)c(=O)n1 | 0 | . | . | -8
C[C@H]1CN([C@@H](C)CO)C(=O)Cc2cc(NC(=O)C3CCCCC3)ccc2O[C@H]1CN(C)Cc1ccc(Cl)c(Cl)c1 | 0 | 22 | -4 | ?
CN1C(=O)N[C@@H]2c3ccccc3O[C@@]1(C)[C@@H]2CO | . | . | 5 | 20*
C[C@@H]1CCCCO[C@H](CN(C)CC2CCCCC2)[C@H](C)CN([C@H](C)CO)C(=O)c2cc(NC(=O)Cc3ccccc3)ccc2O1 | -1 | . | 2 | -10
Nc1nc2c(ncn2[C@@H]2O[C@H](C(=O)NCC(c3ccccc3)c3ccccc3)[C@@H](O)[C@H]2O)c(=O)[nH]1 | 0 | . | . | -6
Cc1ccc(C(=O)NC(=S)Nc2ccccc2C(F)(F)F)cc1C | . | 93* | -1 | .
CC(=O)NC[C@H]1[C@@H](c2ccc(C3=CCCCC3)cc2)[C@@H](CO)N1C(=O)NC(C)C | 0 | -10 | 0 | 55*
COc1cc(C(=O)N(CCc2ccccc2)C2=CC3CCC(C2)N3C)cc(OC)c1OC (stereo not given) | . | 91* | 4 | .
CO[C@H]1CN(C)C(=O)c2cc(NC(=O)NC3CCCCC3)ccc2OC[C@H](C)N(CC2CC2)C[C@H]1C | 0 | -4 | -5 | -5
CC(C)NC(=O)Nc1ccc2c(c1)CC(=O)N([C@@H](C)CO)C[C@@H](C)[C@H](CN(C)C(=O)Nc1ccc3c(c1)OCO3)O2 | 0 | 10 | 85* | .
C[C@@H]1CN([C@H](C)CO)C(=O)c2cc(NC(=O)Nc3ccc4c(c3)OCO4)ccc2O[C@@H](C)CCCCO[C@@H]1CN(C)C(=O)CCC(F)(F)F | 0 | 20 | 0 | -6
CC(C)N(Cc1cc2ccccc2[nH]c1=O)C(=O)c1cccnc1 | . | 88* | . | .
Cc1ccc(S(=O)(=O)N(C)C[C@@H]2OCCCC[C@H](C)Oc3ccc(NS(=O)(=O)c4c(C)noc4C)cc3C(=O)N([C@@H](C)CO)C[C@H]2C)cc1 | 0 | . | -2 | -3
C[C@H](O)C#Cc1ccc([C@@H]2[C@@H](CO)N3CCCCN(C(=O)Nc4ccccc4)C[C@@H]23)cc1 | 0 | -20 | -2 | 1
Cc1noc(C)c1NC(=O)N(C)C[C@H]1Oc2ccc(NC(=O)Cc3ccccc3)cc2C(=O)N([C@@H](C)CO)C[C@@H]1C | 0 | 6 | -3 | 2
O=[N+]([O-])c1ccc(N/N=C/c2sc(N3CCOCC3)nc2-c2ccccc2)c(S(=O)(=O)Nc2ccc(Cl)cc2)c1 | 87* | . | . | 8
CC(=O)Nc1ccc(S(=O)(=O)Nc2ccc3nc(C)sc3c2)cc1 | 0 | 90* | 0 | -7
C[C@@H]1CCCCO[C@H](CN(C)C(=O)CCC(F)(F)F)[C@H](C)CN([C@@H](C)CO)C(=O)c2cc(NC(=O)Nc3ccc4c(c3)OCO4)ccc2O1 | 0 | 55 | 2 | 26*
COc1ccc(NC(=O)N(C)C[C@H]2Oc3ccc(NS(=O)(=O)c4ccc(F)cc4)cc3CC(=O)N([C@H](C)CO)C[C@H]2C)cc1 | -1 | 17 | . | -6
CCCC#Cc1cnc2c(c1)C(=O)N([C@@H](C)CO)C[C@@H](C)[C@@H](CN(C)C(=O)Nc1cccc(F)c1)O2 | 0 | 27 | 3 | 12
O=C(NC1CCCc2c1cnn2-c1ccccc1F)c1ccccn1 (stereo not given) | 0 | -13 | -1 | -1
